The nature of data set [1]: Stability in pH 7.4 phosphate buffer at 37 degree C. Format: physicochemical. An outline of the steps:
(§1)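 Compounds were held in pH 7.4 phosphate buffer at 37 °C and monitored by reverse-phase HPLC on a PRP-1 column with UV detection at 275–286 nm. The mobile phase was 0.01 M tetradecyltrimethylammonium bromide in pH 8.2 phosphate/acetonitrile. Product-peak decline was followed to at least 50%, and half-life was taken from semilogarithmic plots.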

Data set [2] relates to Escherichia coli. Nature of the data set: In vitro antibacterial activity against Escherichia coli 25922. Format: functional. An outline of the steps:
(§2)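 MIC was determined by agar dilution on Mueller-Hinton agar. Serial 2-fold aqueous dilutions were diluted 10-fold in agar to give final concentrations of 128 to 0.0156 μg/mL. Plates were inoculated by Steers replicator with overnight broth cultures diluted 100-fold.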

The test system of data set [3] is Escherichia coli. Nature of the data set: In vitro antibacterial activity against Escherichia coli 257. The class given is functional.
For data set [4], the system named is Escherichia coli. Nature of the data set: In vitro antibacterial activity against Escherichia coli TEM-1 (constitutive beta-lactamase producer). Format: functional. An outline of the steps: as §2
Data set [5] has as its system Enterobacter cloacae. Nature of the data set: In vitro antibacterial activity against enterobacter cloacae P99 (constitutive beta-lactamase producer). Format: functional. The essentials:
as §2

Data set [6] relates to Klebsiella pneumoniae. Nature of the data set: In vitro antibacterial activity against klebsiella pneumoniae A. Format: functional. An outline of the steps:
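Agar-dilution MIC on Mueller-Hinton agar. Serial 2-fold dilutions were made in water, giving final agar concentrations of 128 to 0.0156 μg/mL. Inoculum was an overnight broth culture diluted 100-fold, applied with a multipoint replicator.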

Data set [7] relates to Proteus mirabilis. Nature of the data set: In vitro antibacterial activity against Proteus mirabilis 90. Format: functional. The essentials: (§3)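 Proteus MICs were determined by agar dilution on Mueller-Hinton agar containing 3% agar. Serial 2-fold dilutions gave final concentrations of 128 to 0.0156 μg/mL. Plates were replicator-inoculated with 100-fold-diluted overnight broth cultures.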

For data set [8], the system named is Pseudomonas aeruginosa. Nature of the data set: In vitro antibacterial activity against Ps. aeruginosa 18SH (constitutive beta-lactamase producer). Format: functional. An outline of the steps: as §2
Data set [9] deals with Pseudomonas aeruginosa. Nature of the data set: In vitro antibacterial activity against Pseudomonas aeruginosa 8780. Format: functional. An outline of the steps:
as §2

The test system of data set [10] is Proteus vulgaris. Nature of the data set: In vitro antibacterial activity against proteus vulgaris ATCC 6380 (constitutive beta-lactamase producer). The class given is functional. The essentials: as §3
Data set [11] concerns Staphylococcus aureus. Nature of the data set: In vitro antibacterial activity against Staphylococcus aureus 67(methicillin resistant). Format: functional. The essentials:
(§4)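 MIC by agar dilution on Mueller-Hinton agar. Compounds were serially 2-fold diluted in water, final 128 to 0.0156 μg/mL in agar. Inoculum: overnight broth culture diluted 100-fold, applied with a Steers replicator.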

Data set [12] relates to Staphylococcus aureus. Nature of the data set: (§5) In vitro antibacterial activity against Staphylococcus aureus 753 (constitutive beta-lactamase producer). Format: functional. The essentials: as §2
In data set [13] the test system is Streptococcus pyogenes. Nature of the data set: In vitro antibacterial activity against Streptococcus pyogenes 4. The class given is functional. An outline of the steps: (§6)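 Streptococcal MICs were determined by agar dilution on brain heart infusion agar supplemented with 20 units/mL bovine liver catalase. Final concentrations were 128 to 0.0156 μg/mL from 2-fold dilutions. Inocula were overnight broth cultures diluted 100-fold, applied by Steers replicator.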

In data set [14] the test system is Serratia marcescens. Nature of the data set: In vitro antibacterial activity against serratia marcescens SM (constitutive beta-lactamase producer). Format: functional. The essentials:
as §2

For data set [15], the system named is Staphylococcus aureus. Nature of the data set: In vitro antibacterial activity against staphylococcus aureus smith. The class given is functional. An outline of the steps: as §2
For data set [16], the system named is Streptococcus pneumoniae. Nature of the data set: In vitro antibacterial activity against streptococcus pneumoniae 6301. The class given is functional. An outline of the steps: as §6
Data set [17] has as its system Citrobacter freundii. Nature of the data set: In vitro antibacterial activity against citrobacter freundii BS-16 (constitutive beta-lactamase producer). The class given is functional. An outline of the steps: as §2
In data set [18] the test system is Escherichia coli. Nature of the data set: Effect on replication DNA biosynthesis in Escherichia coli H560 (permeabilised cells). The class given is functional, organism-based. The essentials: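 Toluene-permeabilized E. coli H560 cells were used. Replicative DNA synthesis was measured as ATP-dependent [3H]thymidine incorporation into trichloroacetic acid-insoluble material. IC50 is the concentration giving 50% inhibition.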

The subject of data set [19] is Escherichia coli. Nature of the data set: In vitro antibacterial activity against Escherichia coli UB1005 (nalidixic acid-resistant strain). The class given is functional. The essentials:
as §2

Data set [20] can be described thus: Stability in pH 7.4 phosphate buffer at 37 degree C. The class given is physicochemical. An outline of the steps:
as §1

For data set [21], the system named is Bacteroides thetaiotaomicron. Nature of the data set: In vitro antibacterial activity against Bacteroides thetaiotaomicron 62B. Format: functional. An outline of the steps: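 Anaerobic MICs were determined in microtiter plates in Schaedler's broth supplemented with coenzyme I and hemin. Incubation was under an oxygen-free hydrogen-carbon dioxide atmosphere.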

Data set [22] relates to Bacteroides fragilis. Nature of the data set: In vitro antibacterial activity against Bacteroides fragilis F117A. Format: functional. The essentials:
(§7)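 MIC by broth dilution in microtiter plates, run in an oxygen-free hydrogen–carbon dioxide atmosphere. Medium: Schaedler's broth with coenzyme I and hemin added.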

Data set [23] relates to Clostridium perfringens. Nature of the data set: In vitro antibacterial activity against Clostridium perfringens 13424. The class given is functional. The essentials:
as §7

Data set [24] concerns Bacteroides fragilis. Nature of the data set: In vitro antibacterial activity against bacteroides fragilis S2. The class given is functional. An outline of the steps:
(§8)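 Anaerobic MIC, run in microtiter plates in Schaedler's broth supplemented with coenzyme I and hemin. Incubated in an oxygen-free hydrogen–carbon dioxide atmosphere.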

The subject of data set [25] is Staphylococcus aureus. The description is as §5. Format: functional. The essentials:
as §4
The source holds these as a separate data set.

The test system of data set [26] is Clostridioides difficile. Nature of the data set: In vitro antibacterial activity against Clostridium difficile 701. The class given is functional.
Data set [27] concerns Clostridioides difficile. Nature of the data set: In vitro antibacterial activity against Clostridium difficile 651. Format: functional.
Data set [28] deals with Hathewaya histolytica. Nature of the data set: In vitro antibacterial activity against clostridium histolyticum 503-86. The class given is functional. An outline of the steps: as §8

Converted amounts (≈) assume the structure as drawn.

In turn, `O=C([O-])C1=C(COC(=O)N2CCN(c3cc4c(cc3F)c(=O)c(C(=O)O)cn4C3CC3)CC2)SC2CC(=O)N12.[Na+]` (stereo not drawn) gave a half-life in data set [1] of 16 h. Besides, the minimum inhibitory concentration (MIC) in [2] is 0.25 µg/mL; in [3] it was 0.25 µg/mL; in data set [4], 0.125 µg/mL; in [5] it was 0.125 µg/mL; in data set [6] it was 0.25 µg/mL; in [7], 1 µg/mL. In addition, the MIC in [8] amounted to 4 µg/mL; in data set [9] it was 16 µg/mL; in data set [10] it was 0.25 µg/mL; in data set [11], 1 µg/mL; in data set [12], 2 µg/mL; in [13], 0.125 µg/mL. In addition, the MIC in data set [14] turned out to be 0.25 µg/mL; in [15], 1 µg/mL; in data set [16] it was 0.125 µg/mL; in [17], 0.25 µg/mL; in data set [19], 2 µg/mL. In addition, in data set [18], 2 µg/mL corresponded to half-maximal inhibition (IC50).
In the case of `C[C@@H](O)[C@H]1C(=O)N2C(C(=O)[O-])=C(COC(=O)c3cn(CCF)c4c(F)c(N5CCN(C)CC5)c(F)cc4c3=O)C[C@H]12.[Na+]`, the half-life in data set [20] was 11 h. Also, the minimum inhibitory concentration (MIC) was 4 µg/mL in data set [21]; 1 µg/mL in data set [22]; less than 0.125 µg/mL in [23]; less than 0.125 µg/mL in [24]; 0.12 µg/mL in [2]; 0.125 µg/mL in data set [3]. For the same compound, the MIC came to 0.125 µg/mL in data set [4]; 0.125 µg/mL in data set [5]; 0.25 µg/mL in data set [6]; 1 µg/mL in data set [7]; 2 µg/mL in [8]; 4 µg/mL in data set [9]. Besides, the minimum inhibitory concentration (MIC) amounted to 0.25 µg/mL in data set [10]; 1 µg/mL in data set [11]; 1 µg/mL in data set [25]; 0.0157 µg/mL in data set [13]; 0.25 µg/mL in data set [14]; 0.125 µg/mL in data set [15]. Also, the minimal inhibitory concentration (MIC) came to 0.0157 µg/mL in [16], 0.25 µg/mL in data set [17], 4 µg/mL in [26] and 1 µg/mL in data set [19]. In [18], the IC50 turned out to be 10 µg/mL.
In the case of `CN1CCN(c2c(F)cc3c(=O)c(C(=O)O)cn(CCF)c3c2F)CC1` [FLEROXACIN], the MIC in data set [21] was found to be 64 µg/mL (≈ 173 µM); in data set [22] it was 64 µg/mL (≈ 173 µM); in data set [27], 16 µg/mL (≈ 43.3 µM); in data set [23], 0.5 µg/mL (≈ 1.35 µM); in [24], 8 µg/mL (≈ 21.7 µM); in [28], 0.25 µg/mL (≈ 0.677 µM). The MIC in data set [2] is 0.03 µg/mL (≈ 0.0812 µM); in data set [3], 0.0313 µg/mL (≈ 0.0847 µM); in data set [4], 0.0625 µg/mL (≈ 0.169 µM); in data set [5] it was 0.0313 µg/mL (≈ 0.0847 µM); in data set [6] it was 0.0625 µg/mL (≈ 0.169 µM); in data set [7], 0.25 µg/mL (≈ 0.677 µM). The minimal inhibitory concentration (MIC) in data set [8] turned out to be 1 µg/mL (≈ 2.71 µM); in data set [9], 2 µg/mL (≈ 5.42 µM); in data set [10], 0.0625 µg/mL (≈ 0.169 µM); in data set [11], 0.5 µg/mL (≈ 1.35 µM); in [25], 0.5 µg/mL (≈ 1.35 µM); in [13], 2 µg/mL (≈ 5.42 µM). The MIC came to 0.0625 µg/mL (≈ 0.169 µM) in data set [14]; 0.25 µg/mL (≈ 0.677 µM) in [15]; 4 µg/mL (≈ 10.8 µM) in [16]; 0.125 µg/mL (≈ 0.338 µM) in [17]; 16 µg/mL (≈ 43.3 µM) in [26]; 0.5 µg/mL (≈ 1.35 µM) in data set [19]. The half-maximal inhibitory concentration (IC50) in data set [18] is 1 µg/mL (≈ 2.71 µM).

These data come from ChEMBL document CHEMBL1126202, “Dual-action penems and carbapenems” (J Med Chem, 1992).
